Positions count from the first letter of the chain named.
Columns and labels:
Assay type in all cases: cell-based, rabbit
D444N mutant EAAC1 = target: T1, D444N mutant EAAC1 (Oryctolagus cuniculus, UniProt P31597, D444N); test: Blockade of transient currents; details: D444N; for IC50: read-out: IC50 for substrates/blockers of charge movements, Xenopus oocytes, mean ± SEM
T1 sequence (P31597 1-524 D444N): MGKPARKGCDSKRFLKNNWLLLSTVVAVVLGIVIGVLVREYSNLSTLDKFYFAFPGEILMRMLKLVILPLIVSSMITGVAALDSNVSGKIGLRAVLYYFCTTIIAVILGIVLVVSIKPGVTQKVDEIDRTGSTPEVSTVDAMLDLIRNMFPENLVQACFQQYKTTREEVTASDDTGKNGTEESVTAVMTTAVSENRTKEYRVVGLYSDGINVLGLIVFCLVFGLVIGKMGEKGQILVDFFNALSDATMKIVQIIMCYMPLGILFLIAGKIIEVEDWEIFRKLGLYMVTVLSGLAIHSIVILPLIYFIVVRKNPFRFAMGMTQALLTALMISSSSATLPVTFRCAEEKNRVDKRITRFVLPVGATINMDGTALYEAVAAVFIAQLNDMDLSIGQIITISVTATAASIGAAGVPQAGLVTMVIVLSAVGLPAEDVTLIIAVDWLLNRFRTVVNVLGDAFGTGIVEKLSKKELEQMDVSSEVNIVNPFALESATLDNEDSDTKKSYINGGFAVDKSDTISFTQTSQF

D444S-EAAC1 = target: T2, D444S-EAAC1 (Oryctolagus cuniculus, UniProt P31597, D444S); test: Substrate-induced steady-state transport currents in oocytes expressing D444S; details: 2 mM for L-aspartate and succinate, other concentrations not given
T2 sequence (P31597 1-524 D444S): T1 sequence (P31597 1-524 D444N) with N444S

D444A mutant EAAC1 = target: T3, D444A mutant EAAC1 (Oryctolagus cuniculus, UniProt P31597, D444A); test: Blockade of sodium-dependent transient currents; details: read-out: IC50 for substrates/blockers of charge movements, Xenopus oocytes, mean ± SEM
T3 sequence (P31597 1-524 D444A): T1 sequence (P31597 1-524 D444N) with N444A

D444C after MTSES = target: T4, D444C after MTSES (Oryctolagus cuniculus, UniProt P31597, D444C); test: Blockade of transient currents; details: for Decay time of transient currents blocked: D444C after MTSES, 10 mM compound; for IC50: read-out: IC50 for substrates/blockers of charge movements, D444C after MTSES (2 mM), Xenopus oocytes, mean ± SEM
T4 sequence (P31597 1-524 D444C): T1 sequence (P31597 1-524 D444N) with N444C
Outline: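 Oocytes were injected with cRNA for His-tagged EAAC1 D444C and held by two-electrode voltage clamp at −25 mV, stepped from −100 to +40 mV in 10-mV steps of 250 ms each, in ND96 pH 7.5. MTSES (2 mM final) was added under clamp with flow stopped, reacted 2 min, then washed out 5 min. Transients were taken as buffer minus buffer+compound (10 mM) and decay times fitted to a first-order exponential; 3–10 oocytes.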

Row | SMILES | IC50 (D444N mutant EAAC1) [µM] | Induction of steady-state transport currents (D444S-EAAC1) | IC50 (D444A mutant EAAC1) [µM] | Decay time of transient currents blocked (D444C after MTSES) [ms] | IC50 (D444C after MTSES) [µM] | Inhibition of the transient currents (D444N mutant EAAC1; 10 mM succinate)
1 | N[C@@H](CC(=O)O)C(=O)O [L-Aspartate, L-aspartate] | 295 ± 45 | not observed | 720 ± 80 | 10.2 ± 0.4 | 112 ± 19 | –
2 | O=C(O)CCC(=O)O [Succinate, succinate] | > 10000 | did not induce any steady-state currents | 870 ± 110 | 8.7 ± 1.5 | 716 ± 25 | no inhibition was observed
